HUVEC prolif 384 = human endothelial cell proliferation inhibition; viability, % at 10 µM (by protocol); HUVEC proliferation, CellTiter-Glo luminescence, 72 h; stronger effect = lower value; AID 648; 86,000 tested, 1.1% active;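 active = viability at or below 30%; inactive = viability above 30%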;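 also: 100% = median luminescence of DMSO-only cell control wells on each plate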
HCT116 PTEN-null = growth suppressors of cells with PTEN tumor suppressor deletion | 140,000 tested, 1.2% active | HCT116 PTEN-null viability, CellTiter-Glo, 60 h; stronger effect = lower value | viability, % at 10 µM | AID 827;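 active = viability at or below a set limit, 4 SD under the median of all tested compounds, cut at about 3.7% in these data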;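 also: PTEN knockout HCT116 line with beta catenin targeted HCT116 as companion control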
H69AR inhibit = blocks growth of human H69AR lung tumor cells. H69AR lung tumor viability, ATP luminescence, 72 h; stronger effect = lower value. AID 598. viability, % at 10 µM. 85,000 tested, 6% active;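 active = viability at or below 40%; inactive = viability above 40%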;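 also: multidrug resistant small cell line overexpressing MRP-1 efflux transporter; 100% = mean luminescence of untreated control wells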
bCat KO growth = beta-catenin-lacking colon tumor cell growth suppression; viability, % at 10 µM; HCT116 beta-catenin knockout viability, CellTiter-Glo, 60 h; stronger effect = lower value; 140,000 tested, 1.5% active; AID 818;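 active = viability at or under a set limit, the compound median less 4 SD, cut at about 6% in these data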;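 also: 0% = Hyamine 1622 control at 20 µM and 100% = untreated cell control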
Fibroblast inh = blocks proliferation of human lung fibroblasts; viability, % at 10 µM; 85,000 tested, 1.1% active; LL 47 human lung fibroblast viability, ATP luminescence; stronger effect = lower value;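 active = viability at or below 50% in the single dose screen; inactive = viability above 50%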;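 also: compound exposure lasted 72 h before the ATP readout; 100% = median luminescence of untreated cell-only wells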
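material = human LL 47 lung fibroblast cells | dosing = compounds added from tenfold dosing solution, 0.1% DMSO final | timing = overnight cell rest, 72 h compound treatment at 37 °C | measured by = CellTiter-Glo luminescence measuring cellular ATP | evaluation = % viability versus median cells-only luminescence | control set = cell-only wells, no compound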
Starred values were filed as active, the others as inactive; · = not tested or not shown. Shown is part of a subset that was picked to be rich in hits.

SMILES	HUVEC prolif 384	HCT116 PTEN-null	H69AR inhibit	bCat KO growth	Fibroblast inh
CCOC(=O)c1ccccc1NS(=O)(=O)c1ccc(OCC)cc1	65	19	13*	15	64
CC(=O)Oc1c(C(=O)c2nnc(C)o2)c(=O)n(C)c2ccccc12	·	102	·	98	·
O=C(Nc1ccc2c(c1)CCC2)C1CCN(c2c3c(nc4ncnn24)CCC3)CC1	77	52	32*	34	78
NC(=O)C1CCN(C2=C(Cl)C(=O)c3ccccc3C2=O)CC1	·	20	·	5.7*	·
O=S(=O)(/N=C(\Sc1ccc(Cl)cc1)c1ccccc1)c1ccccc1	61	68	39*	43	73
CCOc1ccc(S(=O)(=O)Nc2ccc(F)cc2)c(C)c1C	81	64	67	69	98
COc1ccc(S(=O)(=O)Nc2cc(Cl)ccc2OC)cc1	39	18	19*	19	52
CCc1ccc(OC(C)c2nnc(SCC(=O)Nc3ncccc3C)n2C)cc1 (configuration not stated)	·	95	·	89	·
Cn1c(O)c(C=Nc2ccc(Cc3ccncc3)cc2)c(=O)n(C)c1=O	103	·	92	·	102
CC(=O)Nc1ccc(NC(=O)CSc2nnc(-c3ccco3)n2Cc2ccco2)cc1	92	86	11*	70	94
CCOC(=O)C1=NNC2(c3ccc(Cl)cc3)C(=O)N(c3ccc(C)cc3)C(=O)C12 (configuration not stated)	·	89	·	88	·
CNS(=O)(=O)c1cccc(C(=O)OCc2cc(Cl)cc3c2OCOC3)c1	75	94	95	89	89
CCOc1cc(/C=N/N=C(/N)c2nonc2N)cc(Br)c1OCc1ccc(Cl)cc1	22*	108	18*	100	29*
COC(=O)c1ccc(-c2ncc(-c3cccc4ccccc34)o2)cc1	111	101	36*	105	109
O=C1c2cccc3c(N4CCCCC4)ccc(c23)C(=O)N1c1ccc(Cl)cn1	79	·	31*	·	98
Cc1onc(-c2ccccc2)c1C(=O)N1CCCc2ccccc21	95	102	112	96	88
COc1ccc2c(c1)CCc1sc(NC(=O)c3ccco3)nc1-2	98	92	77	86	117
O=C1c2[nH]nc(-c3ccccc3O)c2C(c2ccc(F)cc2)N1Cc1ccco1 (configuration not stated)	79	80	1.8*	81	92
Cn1c(NCc2cccs2)nc2ccccc21	82	97	93	83	94
O=C(CCl)Nc1cccc(-c2cnc3ccccc3n2)c1	4.1*	3.0*	1.5*	5.1*	2.7*
CCOC(=O)N1CCC(NC(=O)c2ccc(CS(=O)(=O)c3ccccc3C)o2)CC1	93	92	99	94	98
Cc1cc(N2C(=O)NC(=O)CC2C)c(C)cc1C(C)C (configuration not stated)	·	98	·	94	·
COc1ccc(CCN2C(=O)C3C4CC(C5C(C(=O)N/N=C\c6ccc(Cl)cc6)=NOC45)C3C2=O)cc1OC (configuration not stated)	98	98	102	102	101
O=C(O)c1cc(-c2cccc(Cl)c2)nc2nc(N3CCCCC3)sc12	·	97	·	90	·
CCOC(=O)C1CCCN(C(=O)c2ccco2)C1 (configuration not stated)	97	98	55	98	102
SMILES	HUVEC prolif 384	HCT116 PTEN-null	H69AR inhibit	bCat KO growth	Fibroblast inh
COc1cc2c(C(=O)N3CCN(c4cccc(Cl)c4)CC3)cn(C)c(=O)c2cc1OC	·	35	·	34	·
Cc1ccc(NC(=O)c2ccc(Nc3c([N+](=O)[O-])cc([N+](=O)[O-])cc3[N+](=O)[O-])cc2)cc1	·	2.3*	·	4.5*	·
CCCCNC(=O)c1cc2c(-c3ccc(Cl)cc3)nn(C)c2s1	75	91	36*	91	62
Cc1ccc(S(=O)(=O)C(C#N)c2nc3ccccc3nc2N2CC(C)OC(C)C2)cc1C (configuration not stated)	68	78	34*	76	98
C=CCN(C(=O)CSc1nc2[nH]ncc2c(=O)n1-c1ccccc1OC)c1ccccc1	116	71	91	76	94
CCOC(=O)c1csc(Nc2nc3ccc(F)cc3s2)n1	·	5	·	4.7*	·
Cc1cc(N2CCN(C(=O)c3ccco3)CC2)n2ncc(-c3ccccc3)c2n1	84	42	27*	55	94
CCc1ccccc1NC(=O)CSc1nc2n[nH]c(C)c2c(=N)n1-c1cccc(OC)c1	82	65	60	63	87
CC1CCCN(C(=O)C2CCN(S(=O)(=O)c3cccc4cccnc34)CC2)C1 (configuration not stated)	96	85	101	84	101
COC(=O)c1ccc(C(=O)Nc2ccc(N)cc2N)cc1	98	96	1.9*	91	101
Cc1ccc(C2CC(c3cccs3)=NN2C(=O)CSC2=NN3CCCC(=O)N=C3S2)cc1 (configuration not stated)	99	51	11*	63	96
CN(C(=O)COC(=O)CNC(=O)C12CC3CC(CC(C3)C1)C2)C1CCS(=O)(=O)C1 (configuration not stated)	·	94	·	98	·
CCC(Sc1nc2n[nH]c(C)c2c(=N)n1-c1cc(Cl)ccc1C)C(=O)N1CCOCC1 (configuration not stated)	85	74	16*	80	83
COc1ccc(-c2c(C(F)(F)F)oc3cc(OCC(=O)Nc4ccccc4C(F)(F)F)ccc3c2=O)cc1OC	·	5	·	1.4*	·
Cc1cc(C)n(-c2ccc(C(=O)OCC(=O)c3ccc(Br)s3)cc2)n1	104	104	105	97	104
CN(C)Cc1nc2c(c(=O)[nH]1)C1(CCCCC1)Cc1ccccc1-2	83	60	7.2*	40	73
Cc1ccc2c(c1)C(c1ccc([N+](=O)[O-])cc1)=NNC(c1ccc(Br)cc1)=N2	·	2.5*	·	3.5*	·
Cc1ccc(CNC(=O)CSc2c3c(nc4ccc(Cl)cc24)CCCC3)o1	74	86	15*	87	77
CS(=O)(=O)c1ccc2nc(NC(=O)c3cccs3)sc2c1	75	74	25*	84	97
CN(/N=C\c1ccc(O)c(O)c1)c1nc(-c2ccccc2)cc(-c2ccccc2)n1	·	33	·	29	·
COc1ccc(CNc2ccc3c(c2)ncn3-c2ccccc2OC)cc1	95	56	93	66	98
COc1ccc(-c2noc(CCC(=O)NCCCN3CCC(C)CC3)n2)cc1	99	110	97	99	100
Cc1cccc(NC2=C(NC(=O)c3ccccc3)C(=O)c3ccccc3C2=O)c1	·	4	·	3.6*	·
Cc1cc([N+](=O)[O-])ccc1NC(=S)NC(=O)C(c1ccccc1)c1ccccc1	81	79	32*	87	94
c1ccc2[nH]c(CN3CCN(c4ncnc5c4oc4ccccc45)CC3)nc2c1	87	76	7.1*	77	96
SMILES	HUVEC prolif 384	HCT116 PTEN-null	H69AR inhibit	bCat KO growth	Fibroblast inh
O=C(N/N=C/c1ccccc1F)c1ccc(COc2ccccc2Cl)o1	·	103	·	94	·
COc1ccc(Cn2c3nc4ccccc4nc3c3c(=O)n(Cc4ccco4)c(C)nc32)cc1	49	·	4.5*	·	42*
CN1C(=O)/C(=C/C=C2\SCCN2C)SC1=S	·	89	·	100	·
O=C(Nc1nnc(-c2cccs2)o1)c1cccc(Oc2ccccc2)c1	61	10	39*	19	88
COc1cc(-c2nc(-c3ccc(NC(=O)c4ccc(Br)o4)cc3)no2)cc(OC)c1OC	32	19	4.5*	24	92
Cc1ccc(NC(=O)CN(C)CC(=O)Nc2ccc(N3CCOCC3)cc2)c([N+](=O)[O-])c1	·	92	·	97	·
COC(=O)c1cc(=O)n(CCc2ccc(OC)c(OC)c2)c(=Nc2ccc(F)c(Cl)c2)s1	7.5*	3.7*	1.1*	2.4*	10*
